Series [1] addresses T1, α-Mannosidase (α-Man) (Canavalia ensiformis, UniProt C0HJB3).
T1 sequence (C0HJB3 1-562 limits assumed): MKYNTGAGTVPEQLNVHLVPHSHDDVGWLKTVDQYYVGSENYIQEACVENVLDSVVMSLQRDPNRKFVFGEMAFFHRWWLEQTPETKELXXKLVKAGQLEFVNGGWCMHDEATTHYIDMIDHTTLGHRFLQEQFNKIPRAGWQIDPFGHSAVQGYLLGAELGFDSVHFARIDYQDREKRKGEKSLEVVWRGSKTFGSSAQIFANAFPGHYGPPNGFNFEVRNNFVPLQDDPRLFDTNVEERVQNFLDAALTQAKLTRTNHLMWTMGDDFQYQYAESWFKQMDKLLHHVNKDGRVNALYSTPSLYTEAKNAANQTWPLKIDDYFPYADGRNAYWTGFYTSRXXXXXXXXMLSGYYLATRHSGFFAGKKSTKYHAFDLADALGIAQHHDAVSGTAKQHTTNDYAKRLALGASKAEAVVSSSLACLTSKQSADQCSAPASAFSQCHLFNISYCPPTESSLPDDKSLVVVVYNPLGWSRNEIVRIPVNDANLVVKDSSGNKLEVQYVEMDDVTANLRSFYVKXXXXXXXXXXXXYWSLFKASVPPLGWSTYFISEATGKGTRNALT
T1 sequence (C0HJB3 563-981 partner limits assumed): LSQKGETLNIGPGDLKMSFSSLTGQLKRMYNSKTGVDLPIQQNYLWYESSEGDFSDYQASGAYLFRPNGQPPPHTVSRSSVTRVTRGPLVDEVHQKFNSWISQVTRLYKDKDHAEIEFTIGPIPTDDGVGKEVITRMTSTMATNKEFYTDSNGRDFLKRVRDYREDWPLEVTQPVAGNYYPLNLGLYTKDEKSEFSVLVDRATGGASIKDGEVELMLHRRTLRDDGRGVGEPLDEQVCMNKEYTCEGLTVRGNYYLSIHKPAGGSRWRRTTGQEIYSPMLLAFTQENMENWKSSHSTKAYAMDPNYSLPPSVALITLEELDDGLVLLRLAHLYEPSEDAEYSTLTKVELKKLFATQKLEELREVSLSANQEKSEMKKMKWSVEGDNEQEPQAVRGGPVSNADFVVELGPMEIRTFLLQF
Kind of series: SPR interaction analysis between compounds and immobilised α-Man. The class given is binding, Canavalia ensiformis (Jack bean). Particulars: for pKd: KD (equilibrium dissociation constant), kinetic analysis, SPR, 25 °C, 1:1 Langmuir binding model; for kon: read-out: ka (association rate constant); for koff: read-out: kd (dissociation rate constant). The procedure, abridged:
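The α-Man chip was referenced against an enzyme-free channel. Each test compound was run at six concentrations in a twofold series, injected in parallel at 25 μL/min and 25 °C, with 12 min association and 20 min dissociation. A 4.0–6.0% DMSO calibration curve was applied. Runs were done in triplicate. ka, kd and KD came from a global 1:1 Langmuir fit; equilibrium constants came from steady-state analysis.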

Series [2] relates to human hepatoma cancer cell line (HepG2). Kind of series: cells. Format: cell-based. Particulars: HepG2, 72 h, read-out: IC50, anti-proliferative activity.
Series [3] relates to human breast cancer cell line (MCF7). Nature of the series: cells. Format: cell-based. Particulars: MCF7, 72 h, read-out: IC50, anti-proliferative activity.
The subject of series [4] is human lung cancer cell line (HCC827). Kind of series: cells. Format: cell-based. Particulars: HCC827, 72 h, read-out: IC50, anti-proliferative activity.
Series [5] has as its system mouse fibroblast cells (L929). Nature of the series: CCK-8 toxicity on normal cells, L929. Format: cell-based. Particulars: L929, under the condition of keeping 90% cell viability.
The target of series [6] is T1, α-Mannosidase (α-Man). Nature of the series: SPR bioactivity assessment: binding ability. Set-up: species or system Canavalia ensiformis (Jack bean). Particulars: swainsonine standard solution, PBST running buffer. Summed up: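 Jack bean α-Man was amine-coupled onto the GLH chip binding channel after sulfo-NHS/EDC activation. Coupling was at 20 μg/mL in 10 mmol/L sodium acetate, pH 4, at 25 μL/min for 360 s, followed by ethanolamine blocking. A reference channel was activated and blocked without enzyme. A positive-control inhibitor standard was injected, with PBST (10 mmol/L Na3PO4, 150 mmol/L NaCl, 0.005% Tween 20, pH 7.4) as the blank. The response was followed during association.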

Here are results for five compounds from paper PMC10230635 (Chinese Herbal Medicines, 2022).

pIC50, pKd: −log10 of the molar value.

For orientation: pKd means the negative decadic logarithm of the Kd, by convention in mol/L. A high value points to a low Kd. Broadly, the pIC50 is the IC50 on a negative log10 scale, so that one unit is a factor of ten.

With `O=Cc1ccc(O)cc1` [Compound 1, p-Hydroxybenzaldehyde], on α-Mannosidase (α-Man) [1], the pKd is 2.86, the kon came to 1.54 M⁻¹ s⁻¹ and the koff was 0.00211 s⁻¹.

In the case of `COc1cc(C=O)cc(OC)c1O` [Compound 2, 3,5-Dimethoxy-4-hydroxy-benzaldehyde], at α-Mannosidase (α-Man) [1], the negative-log Kd (pKd) was 3.46, the kon worked out at 12 M⁻¹ s⁻¹ and the koff was found to be 0.00418 s⁻¹.

Turning to `O=c1c2ccccc2nc2n1CCC2` [Compound 3, Deoxyvasicinone], at α-Mannosidase (α-Man) [1], the pKd is 4.33. Besides, the kon on α-Mannosidase (α-Man) [1] was found to be 73.3 M⁻¹ s⁻¹. For the same compound, on α-Mannosidase (α-Man) [1], the koff was determined as 0.00347 s⁻¹. The pIC50 is 5.24 in series [2], 5.14 in series [3] and 6.12 in series [4]. Moreover, in series [5], the safe dose was found to be 20 µmol/L.

Compound `COc1cc2ncnc(Nc3ccc(F)c(Cl)c3)c2cc1OCCCN1CCOCC1` [Gefitinib, reference compound] had a safe dose in series [5] of 40 µmol/L.

In the case of `O[C@H]1[C@H]2[C@H](O)CCCN2C[C@H]1O` [swainsonine, Swainsonine], the “response signal during association” value on α-Mannosidase (α-Man) [6] stood at 20 RU.
